Screening results deposited in PubChem by The Scripps Research Institute Molecular Screening Center.
CHRM5 antagonist – blocks acetylcholine activation of human M5 receptor; CHO-hM5 cells, Fluo-8 calcium fluorescence, ACh EC80; inhibition, % at 3 µM; 360,000 compounds, 0.59% hits;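 active = inhibition above a per-plate cutoff, the mean of that plate's test compounds plus 3 SD, cut at about 27% in these data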;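 also: 0% = acetylcholine EC80 with DMSO and 100% = DMSO without agonist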
Target sequence (P08912 whole entry, looked up): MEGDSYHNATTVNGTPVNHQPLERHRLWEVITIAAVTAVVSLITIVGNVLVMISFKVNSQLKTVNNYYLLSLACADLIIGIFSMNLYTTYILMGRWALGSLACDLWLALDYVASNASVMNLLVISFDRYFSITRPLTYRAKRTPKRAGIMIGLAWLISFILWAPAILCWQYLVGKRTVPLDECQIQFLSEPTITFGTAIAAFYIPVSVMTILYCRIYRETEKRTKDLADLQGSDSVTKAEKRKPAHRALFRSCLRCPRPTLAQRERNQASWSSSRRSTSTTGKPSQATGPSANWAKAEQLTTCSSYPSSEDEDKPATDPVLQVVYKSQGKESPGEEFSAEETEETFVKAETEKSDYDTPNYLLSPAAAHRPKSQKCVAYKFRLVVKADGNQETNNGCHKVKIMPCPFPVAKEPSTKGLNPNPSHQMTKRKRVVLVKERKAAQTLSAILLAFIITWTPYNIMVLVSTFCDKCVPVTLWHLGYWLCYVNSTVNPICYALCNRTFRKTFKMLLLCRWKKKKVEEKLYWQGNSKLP
CHRM5 agonist – CHRM5 agonism in calcium assay; 360,000 compounds, 0.19% hits; P08912; CHO-K1 hM5 cells, Fluo-8 calcium fluorescence; 0% DMSO wells, 100% maximal acetylcholine response; activation, % at 3 µM;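 active = activation above the run's mean over test compounds plus 3 SD, cut at about 23% in these data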;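 also: signal is peak over basal fluorescence ratio across the kinetic read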
CHRM4 agonist – agonists of human muscarinic M4 receptor (CHRM4); P08173; CHO-K1 hM4/Gqi5, Fluo-8 calcium fluorescence; vehicle 0%, full acetylcholine response 100%; activation, % at 3 µM; 360,000 compounds, 0.14% hits; AID 624127;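 active = activation above the run mean over all test wells plus 3 SD, cut at about 32% in these data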;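 also: peak over basal fluorescence ratio per well then scaled between controls; 0% = DMSO wells and 100% = acetylcholine at EC100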
M5 PAM – potentiates acetylcholine response at human M5 receptor | activation, % at 3 µM | 360,000 compounds, 0.3% hits | P08912 | CHO-K1 hM5, Fluo-8 calcium, ACh EC20 PAM; 0% = ACh EC20, 100% = ACh EC100;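 active = activation above the run cutoff, the mean activation of all test compounds plus 3 SD, cut at about 18% in these data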
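Test system: CHO-K1 hM5 cells / Doses: single-point, 3 µM nominal / Times: Post-acetylcholine fluorescence recording 140 s / Technique: Fluo-8 calcium fluorescence / Measure: Max/basal fluorescence ratio as % of EC20–EC100 ACh window / Benchmarks: low control EC20 acetylcholine (0%), high control EC100 acetylcholine (100%) / Replicates: one well per compound, no replicates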
M4 antag – blocks acetylcholine activation of human M4 receptor | inhibition, % at 3 µM | CHO-hM4 cells, ACh EC80, Fluo-8 calcium fluorescence | 360,000 compounds, 0.73% hits | P08173;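 active = inhibition above its plate's cutoff, the mean inhibition of sample wells plus 3 SD, cut at about 27% in these data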;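 also: 0% = acetylcholine EC80 with DMSO and 100% = DMSO without agonist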
CHRM4 PAM – potentiates acetylcholine response at human M4 receptor; P08173; CHO-K1 hM4/Gqi5, Fluo-8 calcium fluorescence, ACh EC20; 0% = ACh EC20, 100% = maximal ACh; activation, % at 3 µM; 360,000 compounds, 0.4% hits; AID 624126;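 active = activation above its plate's cutoff, the mean activation of sample wells plus 3 SD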
The depositor's hits bear a star. In the library only some 1.8% were active in any assay of this set; here they are far more common.

`CC(=O)Nc1ccc(C(=O)N2CCc3cc4c(cc3C2C)OCCCO4)cc1` (stereo unspecified) gave CHRM5 antagonist 2.9, CHRM5 agonist -5.7, CHRM4 agonist 0.6, M5 PAM -2.8, M4 antag 38.8* and CHRM4 PAM -14.4.
`CCc1noc(N)c1C(=O)Nc1ccc(F)c(Cl)c1` gave CHRM5 antagonist -9.7, CHRM5 agonist -5.1, CHRM4 agonist 0.8, M5 PAM 21.8*, M4 antag -1.3 and CHRM4 PAM 2.8.
For Cc1noc(C)c1C(=O)Nc1ccc(S(=O)(=O)N2CCCCC2)cc1 the results were CHRM5 antagonist 9.8, CHRM5 agonist -2.1, CHRM4 agonist 5.8, M5 PAM -1.0, M4 antag 1.6 and CHRM4 PAM 16.2*.
For O=C(Nc1ccncc1)c1ccc2c(c1)C(=O)N(C1CCCCC1)C2=O the results were CHRM5 antagonist 30.8*, CHRM5 agonist 5.8, CHRM4 agonist 19.0, M5 PAM -40.7, M4 antag 41.7* and CHRM4 PAM -12.9.
For COc1ccc(/C=N/OCC(=O)NC(c2ccccc2)c2ccccc2)cc1OC the results were CHRM5 antagonist -3.2, CHRM5 agonist -0.2, CHRM4 agonist -0.1, M5 PAM 7.0, M4 antag 8.0 and CHRM4 PAM 9.1.
`COc1cc2cc(C(c3nnnn3C3CCCC3)N3CCCCC3)c(=O)[nH]c2cc1OC` (stereo unspecified) gave CHRM5 antagonist 33.7*, CHRM5 agonist -1.9, CHRM4 agonist 1.7, M5 PAM -12.1, M4 antag 4.9 and CHRM4 PAM 12.3.
For CC(C)(C)c1ccc(S(=O)(=O)N2CCC(O)(c3ccc(Cl)cc3)CC2)cc1 the results were CHRM5 antagonist 30.3*, CHRM5 agonist -16.5, CHRM4 agonist 12.5, M5 PAM -32.0, M4 antag 19.3 and CHRM4 PAM -52.7.
`CCc1nc2ccc(C(=O)Nc3cccc(NS(C)(=O)=O)c3)cn2c1N(C)CCCc1ccccc1` gave CHRM5 antagonist 3.4, CHRM5 agonist -1.7, CHRM4 agonist 6.8, M5 PAM -8.5, M4 antag 54.3* and CHRM4 PAM -12.6.
For CN(C)S(=O)(=O)c1ccc(C(=O)N2CCN=C2SCc2cccnc2)cc1 the results were CHRM5 antagonist -1.3, CHRM5 agonist -5.0, CHRM4 agonist 2.1, M5 PAM 4.0, M4 antag 14.2 and CHRM4 PAM 19.5*.
Screening COC(=O)c1c(NC(=O)C2=COCCO2)sc(C)c1C returned CHRM5 antagonist 5.6, CHRM5 agonist -5.3, CHRM4 agonist -0.2, M5 PAM -0.5, M4 antag 7.0 and CHRM4 PAM 25.0*.
Screening CC(=O)Nc1ccc(NC(=O)C2CCN(C(=O)NC3CCCCC3)CC2)cc1 returned CHRM5 antagonist 2.5, CHRM5 agonist -2.6, CHRM4 agonist 0.5, M5 PAM 4.1, M4 antag -6.5 and CHRM4 PAM -1.4.
`CSc1ccccc1NC(=O)COC(=O)Cc1cccs1` gave CHRM5 antagonist 3.9, CHRM5 agonist -0.6, CHRM4 agonist 1.1, M5 PAM -2.8, M4 antag 7.0 and CHRM4 PAM 4.1.
`COc1cc2nc(C3CCC3)nc(N3CCN(c4ccccc4OC)CC3)c2cc1OC` gave CHRM5 antagonist 14.3, CHRM5 agonist -6.3, CHRM4 agonist 1.3, M5 PAM -19.5, M4 antag 42.8* and CHRM4 PAM -40.0.
Cc1cc(C(=O)Nc2ccc(S(=O)(=O)Nc3onc(C)c3C)cc2)c(C)o1 was read as CHRM5 antagonist -11.2, CHRM5 agonist 2.6, CHRM4 agonist -0.2, M5 PAM 6.2, M4 antag -4.7 and CHRM4 PAM 6.3.
CCC(C)C(=O)Nc1nnc(SCC(=O)NC(C)(C)C)s1 (stereo unspecified) was read as CHRM5 antagonist 1.9, CHRM5 agonist -0.9, CHRM4 agonist 0.1, M5 PAM 7.2, M4 antag 3.2 and CHRM4 PAM -0.6.
For Cc1nn(-c2ccccn2)c(C)c1Oc1ccccc1O the results were CHRM5 antagonist 5.5, CHRM5 agonist -1.0, CHRM4 agonist 1.2, M5 PAM -3.2, M4 antag -4.3 and CHRM4 PAM -2.6.
Screening COc1ccc(OCC(=O)NCCNC(=O)c2cccnc2)cc1 returned CHRM5 antagonist 47.5*, CHRM5 agonist -1.4, CHRM4 agonist 0.1, M5 PAM -8.2, M4 antag 5.0 and CHRM4 PAM -1.7.
Screening Nc1ccccc1-c1nnc2n1CCCCC2 returned CHRM5 antagonist 17.0, CHRM5 agonist -5.4, CHRM4 agonist 0.1, M5 PAM 0.4, M4 antag -3.8 and CHRM4 PAM 0.4.
CC1CCN(S(=O)(=O)c2cccc(C(=O)Oc3ccc([N+](=O)[O-])cc3)c2)CC1 was read as CHRM5 antagonist 2.6, CHRM5 agonist 4.2, CHRM4 agonist 2.5, M5 PAM 4.7, M4 antag -11.4 and CHRM4 PAM 30.4*.
`CN1CCN(c2ccc(-c3ccnn3C(=O)Nc3cccc(C(F)(F)F)c3)cc2)CC1` gave CHRM5 antagonist 28.0*, CHRM5 agonist 5.8, CHRM4 agonist 11.2, M5 PAM -13.9, M4 antag 9.2 and CHRM4 PAM -3.0.
For Cc1ccc(NC(=O)c2oc3ccc(S(=O)(=O)N4CCOCC4)cc3c2C)c(C)c1 the results were CHRM5 antagonist 7.6, CHRM5 agonist 3.0, CHRM4 agonist 3.9, M5 PAM -1.1, M4 antag -8.9 and CHRM4 PAM 0.4.
For Cc1ccc(NC2CCCN(C(=O)C3CCCCC3)C2)cc1C (stereo unspecified) the results were CHRM5 antagonist -14.3, CHRM5 agonist 2.7, CHRM4 agonist -0.2, M5 PAM 21.4*, M4 antag 5.6 and CHRM4 PAM -2.3.
Screening O=C(CC1NCCNC1=O)Nc1ccccc1 (stereo unspecified) returned CHRM5 antagonist 3.2, CHRM5 agonist -0.7, CHRM4 agonist 2.0, M5 PAM 2.4, M4 antag -6.8 and CHRM4 PAM 8.4.
Screening CCOC(=O)CCc1c(C)n(CC)c2cc(-c3ccccc3OC)nn2c1=O returned CHRM5 antagonist -0.5, CHRM5 agonist -9.2, CHRM4 agonist -1.3, M5 PAM 13.1, M4 antag -9.3 and CHRM4 PAM 19.4*.
Clc1cccc(Cc2c(-c3ccccc3)nc3c4ccccc4ccn23)c1 was read as CHRM5 antagonist -1.0, CHRM5 agonist -3.7, CHRM4 agonist -0.5, M5 PAM -7.2, M4 antag 6.5 and CHRM4 PAM -8.8.
COc1ccc(C2=NOC(Cn3nc(C(=O)NCc4ccc(OC(F)(F)F)cc4)cc3-c3ccccc3)C2)cc1 (stereo unspecified) was read as CHRM5 antagonist 8.9, CHRM5 agonist 1.6, CHRM4 agonist 1.7, M5 PAM -2.0, M4 antag 3.7 and CHRM4 PAM -2.3.
